How the values were obtained:
[1] = test system: BaF3; assay: Antiproliferative activity against mouse BAF3 cells assessed as reduction in cell viability after 72 hrs by MTS assay; format: cell-based; conditions: BaF3, 72 h
[2] = Metabolic stability in human liver microsomes assessed as parent compound remaining at 1 uM after 30 mins in presence of NADPH by LC/MS/MS analysis; format: ADME, Microsome; conditions: read-out: Stability
Procedure, shortened: (§1)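 Compound at 1 μM final with 0.5 mg/mL microsomal protein in 100 mM phosphate buffer pH 7.4 at 37 °C, started by adding an NADPH-regenerating system. Reactions were quenched with cold acetonitrile at 0 and 30 min and spun down. Supernatant was analysed by LC-MS/MS. The 0-min sample, quenched before NADPH addition, was set as 100%, and percent parent remaining came from peak areas.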

[3] = Metabolic stability in dog liver microsomes assessed as parent compound remaining at 1 uM after 30 mins in presence of NADPH by LC/MS/MS analysis; format: ADME, Canis lupus familiaris, Microsome; conditions: read-out: Stability; procedure, shortened: as §1
[4] = Metabolic stability in rat liver microsomes assessed as parent compound remaining at 1 uM after 30 mins in presence of NADPH by LC/MS/MS analysis; format: ADME, Microsome; conditions: read-out: Stability; procedure, shortened: as §1
[5] = Metabolic stability in mouse liver microsomes assessed as parent compound remaining at 1 uM after 30 mins in presence of NADPH by LC/MS/MS analysis; format: ADME, Microsome; conditions: read-out: Stability; procedure, shortened: as §1
[6] = molecular target: T1, CYP1A2 (Homo sapiens, UniProt P05177); assay: Residual activity of CYP1A2 in human liver microsomes at 10 uM using phenacetin O-deethylase as substrate preincubated for 5 mins followed by NADPH addition measured after 15 mins by LC/MS/MS analysis relative to control; conditions: probe phenacetin (O-deethylation)
T1 sequence (P05177 whole entry): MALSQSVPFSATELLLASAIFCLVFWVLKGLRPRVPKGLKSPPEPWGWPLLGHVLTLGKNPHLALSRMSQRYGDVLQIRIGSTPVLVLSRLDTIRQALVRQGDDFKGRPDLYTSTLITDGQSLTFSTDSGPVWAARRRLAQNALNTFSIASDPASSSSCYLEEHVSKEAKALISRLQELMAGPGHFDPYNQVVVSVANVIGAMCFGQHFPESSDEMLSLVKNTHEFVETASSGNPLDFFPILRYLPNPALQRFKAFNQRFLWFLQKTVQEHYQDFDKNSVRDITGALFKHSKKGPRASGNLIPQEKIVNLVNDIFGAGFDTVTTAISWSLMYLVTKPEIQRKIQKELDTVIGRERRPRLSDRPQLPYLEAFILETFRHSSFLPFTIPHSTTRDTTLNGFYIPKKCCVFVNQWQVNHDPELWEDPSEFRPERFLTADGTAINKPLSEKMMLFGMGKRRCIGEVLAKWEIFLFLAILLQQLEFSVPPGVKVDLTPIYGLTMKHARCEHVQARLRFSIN

[7] = molecular target: CYP3A4 (Homo sapiens, UniProt P08684); assay: Residual activity of CYP3A4 in human liver microsomes at 10 uM using midazolam 1-hydroxylase as substrate preincubated for 5 mins followed by NADPH addition measured after 15 mins by LC/MS/MS analysis relative to control; conditions: probe midazolam (1-hydroxylation)
[8] = molecular target: CYP2C9 (Homo sapiens, UniProt P11712); assay: Residual activity of CYP2C9 in human liver microsomes at 10 uM using tolbutamide 4-hydroxylase as substrate preincubated for 5 mins followed by NADPH addition measured after 15 mins by LC/MS/MS analysis relative to control; conditions: probe tolbutamide (4-hydroxylation)
[9] = molecular target: CYP2C19 (Homo sapiens, UniProt P33261); assay: Residual activity of CYP2C19 in human liver microsomes at 10 uM using S-mephenytoin 4-hydroxylase as substrate preincubated for 5 mins followed by NADPH addition measured after 15 mins by LC/MS/MS analysis relative to control; conditions: probe S-mephenytoin (4-hydroxylation)
[10] = molecular target: CYP2D6 (Homo sapiens, UniProt P10635); assay: Residual activity of CYP2D6 in human liver microsomes at 10 uM using dextromethorphan O-demethylase as substrate preincubated for 5 mins followed by NADPH addition measured after 15 mins by LC/MS/MS analysis relative to control; conditions: probe dextromethorphan (O-demethylation)
[11] = molecular target: ALK tyrosine kinase receptor (Homo sapiens, UniProt Q9UM73); assay: Inhibition of GST-tagged human ALK cytoplasmic domain (1058 to 1620 residues) expressed in baculovirus expression system using Poly G:T (4:1) as substrate after 30 mins by Z-LYTE assay
Sequence of ALK tyrosine kinase receptor (Q9UM73 whole entry, the tested form may be a part): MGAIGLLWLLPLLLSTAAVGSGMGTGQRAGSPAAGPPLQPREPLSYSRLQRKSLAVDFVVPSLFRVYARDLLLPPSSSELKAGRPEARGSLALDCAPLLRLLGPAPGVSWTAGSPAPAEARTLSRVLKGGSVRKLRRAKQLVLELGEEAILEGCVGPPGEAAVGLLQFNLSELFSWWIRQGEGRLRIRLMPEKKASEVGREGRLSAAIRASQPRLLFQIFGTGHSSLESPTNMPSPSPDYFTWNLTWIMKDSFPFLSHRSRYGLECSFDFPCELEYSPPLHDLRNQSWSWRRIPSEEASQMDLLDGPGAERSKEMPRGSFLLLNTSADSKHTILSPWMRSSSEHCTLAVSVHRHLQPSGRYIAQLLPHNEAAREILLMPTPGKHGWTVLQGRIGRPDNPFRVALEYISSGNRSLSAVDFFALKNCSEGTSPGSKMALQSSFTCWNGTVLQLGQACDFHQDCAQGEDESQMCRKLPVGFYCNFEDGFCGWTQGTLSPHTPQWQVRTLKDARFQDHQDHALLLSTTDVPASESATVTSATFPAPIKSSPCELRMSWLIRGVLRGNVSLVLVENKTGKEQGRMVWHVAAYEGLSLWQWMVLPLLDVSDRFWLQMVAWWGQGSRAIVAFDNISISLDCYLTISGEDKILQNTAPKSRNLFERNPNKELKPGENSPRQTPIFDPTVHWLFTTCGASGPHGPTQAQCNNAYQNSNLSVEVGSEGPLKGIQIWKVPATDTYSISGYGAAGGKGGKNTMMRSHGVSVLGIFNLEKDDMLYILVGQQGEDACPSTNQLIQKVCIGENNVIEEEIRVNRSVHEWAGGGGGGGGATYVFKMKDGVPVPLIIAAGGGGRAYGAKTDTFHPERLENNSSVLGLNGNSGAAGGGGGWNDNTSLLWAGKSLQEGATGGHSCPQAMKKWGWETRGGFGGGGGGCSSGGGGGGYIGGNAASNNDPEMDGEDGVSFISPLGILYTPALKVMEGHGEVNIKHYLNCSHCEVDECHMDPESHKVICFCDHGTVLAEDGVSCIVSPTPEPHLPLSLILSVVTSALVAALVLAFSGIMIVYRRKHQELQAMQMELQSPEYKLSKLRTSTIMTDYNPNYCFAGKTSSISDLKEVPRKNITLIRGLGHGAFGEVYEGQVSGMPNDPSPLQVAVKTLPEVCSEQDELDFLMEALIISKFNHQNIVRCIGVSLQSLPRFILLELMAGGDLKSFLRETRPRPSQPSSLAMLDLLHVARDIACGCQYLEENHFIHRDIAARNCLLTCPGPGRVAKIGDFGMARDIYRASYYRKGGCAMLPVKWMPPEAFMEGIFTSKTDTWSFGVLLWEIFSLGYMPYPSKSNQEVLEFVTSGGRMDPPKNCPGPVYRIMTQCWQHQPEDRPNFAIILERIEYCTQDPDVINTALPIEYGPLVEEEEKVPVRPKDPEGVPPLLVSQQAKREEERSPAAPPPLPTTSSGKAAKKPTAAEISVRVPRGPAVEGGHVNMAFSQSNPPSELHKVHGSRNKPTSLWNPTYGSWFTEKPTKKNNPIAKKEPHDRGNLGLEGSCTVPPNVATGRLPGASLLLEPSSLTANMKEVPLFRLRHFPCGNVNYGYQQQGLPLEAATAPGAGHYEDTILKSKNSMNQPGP

Sequence of CYP3A4 (P08684 whole entry): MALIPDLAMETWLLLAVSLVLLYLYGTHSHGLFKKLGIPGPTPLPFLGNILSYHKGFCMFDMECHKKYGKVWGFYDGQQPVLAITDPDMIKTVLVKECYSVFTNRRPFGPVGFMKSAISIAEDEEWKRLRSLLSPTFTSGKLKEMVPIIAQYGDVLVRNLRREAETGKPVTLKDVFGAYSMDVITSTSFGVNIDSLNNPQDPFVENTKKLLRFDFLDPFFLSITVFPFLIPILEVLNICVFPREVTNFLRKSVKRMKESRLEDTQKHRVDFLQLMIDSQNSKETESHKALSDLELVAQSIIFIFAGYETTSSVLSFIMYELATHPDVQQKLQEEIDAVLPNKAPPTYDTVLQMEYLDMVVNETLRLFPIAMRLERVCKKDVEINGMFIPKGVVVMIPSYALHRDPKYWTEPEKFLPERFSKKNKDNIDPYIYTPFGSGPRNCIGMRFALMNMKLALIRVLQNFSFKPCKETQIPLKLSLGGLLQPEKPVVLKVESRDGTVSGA
Sequence of CYP2C9 (P11712 whole entry): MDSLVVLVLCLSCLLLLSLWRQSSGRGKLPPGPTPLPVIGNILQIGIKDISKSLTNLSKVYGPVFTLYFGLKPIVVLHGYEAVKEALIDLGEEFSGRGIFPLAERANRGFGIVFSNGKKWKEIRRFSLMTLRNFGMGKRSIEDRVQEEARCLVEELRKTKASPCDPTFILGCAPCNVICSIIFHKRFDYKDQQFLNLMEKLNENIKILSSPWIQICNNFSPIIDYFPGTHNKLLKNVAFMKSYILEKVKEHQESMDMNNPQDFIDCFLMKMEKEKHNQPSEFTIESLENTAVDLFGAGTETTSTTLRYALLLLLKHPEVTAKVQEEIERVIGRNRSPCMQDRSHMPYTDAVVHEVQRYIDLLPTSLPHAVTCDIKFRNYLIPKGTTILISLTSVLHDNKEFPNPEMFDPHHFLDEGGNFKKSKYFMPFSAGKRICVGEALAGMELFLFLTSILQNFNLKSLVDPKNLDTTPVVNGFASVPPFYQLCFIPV
Sequence of CYP2C19 (P33261 whole entry): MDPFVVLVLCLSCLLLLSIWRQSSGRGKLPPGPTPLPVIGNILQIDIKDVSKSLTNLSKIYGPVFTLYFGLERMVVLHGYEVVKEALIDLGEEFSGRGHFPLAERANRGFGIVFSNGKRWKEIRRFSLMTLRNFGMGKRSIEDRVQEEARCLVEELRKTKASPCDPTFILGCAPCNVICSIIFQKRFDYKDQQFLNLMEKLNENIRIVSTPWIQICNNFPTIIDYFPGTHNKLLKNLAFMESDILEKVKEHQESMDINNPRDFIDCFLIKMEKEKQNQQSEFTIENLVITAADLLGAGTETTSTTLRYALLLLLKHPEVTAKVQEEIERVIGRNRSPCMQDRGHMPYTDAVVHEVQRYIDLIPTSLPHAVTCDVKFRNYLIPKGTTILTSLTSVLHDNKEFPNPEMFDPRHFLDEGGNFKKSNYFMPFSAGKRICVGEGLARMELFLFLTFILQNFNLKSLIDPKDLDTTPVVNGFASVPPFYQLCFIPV
Sequence of CYP2D6 (P10635 whole entry, the tested form may be a part): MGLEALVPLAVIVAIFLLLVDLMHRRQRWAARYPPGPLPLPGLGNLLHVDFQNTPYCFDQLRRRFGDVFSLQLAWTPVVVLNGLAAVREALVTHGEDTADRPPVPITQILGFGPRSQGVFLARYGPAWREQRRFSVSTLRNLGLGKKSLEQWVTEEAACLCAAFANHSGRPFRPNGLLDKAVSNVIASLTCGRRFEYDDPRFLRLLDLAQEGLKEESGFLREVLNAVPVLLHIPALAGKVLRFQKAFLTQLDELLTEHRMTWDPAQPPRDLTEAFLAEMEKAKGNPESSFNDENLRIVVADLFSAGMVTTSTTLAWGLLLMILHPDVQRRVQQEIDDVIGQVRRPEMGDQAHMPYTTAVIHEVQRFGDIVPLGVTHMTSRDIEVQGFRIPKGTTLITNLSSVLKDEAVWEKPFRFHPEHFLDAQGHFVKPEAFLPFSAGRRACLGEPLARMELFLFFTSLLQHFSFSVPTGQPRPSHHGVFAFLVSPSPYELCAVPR

C=CC(=O)Nc1cc(Nc2ncc(I)c(Nc3ccccc3P(C)(C)=O)n2)c(OC)cc1N(C)CCN(C)C
EC50 [1]: > 5 µM
remaining at 0.5 h, 1 µM [2]: 65%
remaining at 0.5 h, 1 µM [3]: 93%
remaining at 0.5 h, 1 µM [4]: 81%
remaining at 0.5 h, 1 µM [5]: 57%
Activity at […], 10 µM [6]: 91%
Activity at […], 10 µM [7]: 88%
Activity at […], 10 µM [8]: > 100%
Activity at […], 10 µM [9]: 99%
Activity at […], 10 µM [10]: 80%

C=CC(=O)Nc1cc(Nc2nccc(Nc3ccccc3P(C)(C)=O)n2)c(OC)cc1N(C)CCN(C)C
IC50 [11]: 0.695 µM
EC50 [1]: > 5 µM
remaining at 0.5 h, 1 µM [2]: 70%
remaining at 0.5 h, 1 µM [3]: 73%
remaining at 0.5 h, 1 µM [4]: 78%
remaining at 0.5 h, 1 µM [5]: 76%
Activity at […], 10 µM [6]: 84%
Activity at […], 10 µM [7]: 89%
Activity at […], 10 µM [8]: 90%
Activity at […], 10 µM [9]: > 100%
Activity at […], 10 µM [10]: 87%

C=CC(=O)Nc1cc(Nc2nccc(Nc3ccccc3S(=O)(=O)N(C)C)n2)c(OC)cc1N(C)CCN(C)C
EC50 [1]: > 5 µM
remaining at 0.5 h, 1 µM [2]: 10%
remaining at 0.5 h, 1 µM [3]: 50%
remaining at 0.5 h, 1 µM [4]: 6%
remaining at 0.5 h, 1 µM [5]: 5%
Activity at […], 10 µM [6]: 82%
Activity at […], 10 µM [7]: 56%
Activity at […], 10 µM [8]: 88%
Activity at […], 10 µM [9]: 85%
Activity at […], 10 µM [10]: 79%

C=CC(=O)Nc1cc(Nc2ncc(I)c(Nc3ccccc3S(=O)(=O)C(C)C)n2)c(OC)cc1N(C)CCN(C)C
EC50 [1]: > 5 µM
remaining at 0.5 h, 1 µM [2]: 14%
remaining at 0.5 h, 1 µM [3]: 19%
remaining at 0.5 h, 1 µM [4]: 14%
remaining at 0.5 h, 1 µM [5]: 10%
Activity at […], 10 µM [6]: 81%
Activity at […], 10 µM [7]: 47%
Activity at […], 10 µM [8]: 88%
Activity at […], 10 µM [9]: 86%
Activity at […], 10 µM [10]: 82%

C=CC(=O)Nc1cc(Nc2ncc(Cl)c(Nc3ccccc3P(C)(C)=O)n2)c(OC)cc1N(C)CCN(C)C
EC50 [1]: > 5 µM
remaining at 0.5 h, 1 µM [2]: 61%
remaining at 0.5 h, 1 µM [3]: 77%
remaining at 0.5 h, 1 µM [4]: 76%
remaining at 0.5 h, 1 µM [5]: 66%
Activity at […], 10 µM [6]: 93%
Activity at […], 10 µM [7]: 91%
Activity at […], 10 µM [8]: > 100%
Activity at […], 10 µM [9]: 98%
Activity at […], 10 µM [10]: 85%

C=CC(=O)Nc1cc(Nc2ncc(F)c(Nc3ccccc3P(C)(C)=O)n2)c(OC)cc1N(C)CCN(C)C
EC50 [1]: > 5 µM
remaining at 0.5 h, 1 µM [2]: 84%
remaining at 0.5 h, 1 µM [3]: 87%
remaining at 0.5 h, 1 µM [4]: 87%
remaining at 0.5 h, 1 µM [5]: 80%
Activity at […], 10 µM [6]: > 100%
Activity at […], 10 µM [7]: > 100%
Activity at […], 10 µM [8]: > 100%
Activity at […], 10 µM [9]: > 100%
Activity at […], 10 µM [10]: > 100%

Cc1cc(Nc2ncc(Cl)c(Nc3ccccc3S(=O)(=O)C(C)C)n2)c(OC(C)C)cc1C1CCNCC1 [CERITINIB]
EC50 [1]: > 5 µM

C=CC(=O)Nc1cc(Nc2ncc(I)c(Nc3ccccc3S(=O)(=O)N(C)C)n2)c(OC)cc1N(C)CCN(C)C
remaining at 0.5 h, 1 µM [2]: 13%
remaining at 0.5 h, 1 µM [3]: 35%
remaining at 0.5 h, 1 µM [4]: 12%
remaining at 0.5 h, 1 µM [5]: 12%
Activity at […], 10 µM [6]: 79%
Activity at […], 10 µM [7]: 54%
Activity at […], 10 µM [8]: 85%
Activity at […], 10 µM [9]: 67%
Activity at […], 10 µM [10]: 93%

C=CC(=O)Nc1cccc(Oc2nc(Nc3ccc(N4CCN(C)CC4)cc3OC)ncc2Cl)c1
IC50 [11]: 0.99 µM
EC50 [1]: > 5 µM

C=CC(=O)Nc1cc(Nc2ncc(F)c(Nc3ccccc3S(=O)(=O)C(C)C)n2)c(OC)cc1N(C)CCN(C)C
EC50 [1]: > 5 µM
remaining at 0.5 h, 1 µM [2]: 26%
remaining at 0.5 h, 1 µM [3]: 27%
remaining at 0.5 h, 1 µM [4]: 11%
remaining at 0.5 h, 1 µM [5]: 15%
Activity at […], 10 µM [6]: 91%
Activity at […], 10 µM [7]: 51%
Activity at […], 10 µM [8]: 94%
Activity at […], 10 µM [9]: 93%
Activity at […], 10 µM [10]: 95%

C=CC(=O)Nc1cc(Nc2ncc(Cl)c(Nc3ccccc3S(=O)(=O)N(C)C)n2)c(OC)cc1N(C)CCN(C)C
remaining at 0.5 h, 1 µM [2]: 11%
remaining at 0.5 h, 1 µM [3]: 31%
remaining at 0.5 h, 1 µM [4]: 13%
remaining at 0.5 h, 1 µM [5]: 23%
Activity at […], 10 µM [6]: 87%
Activity at […], 10 µM [7]: 39%
Activity at […], 10 µM [8]: 59%
Activity at […], 10 µM [9]: 75%
Activity at […], 10 µM [10]: 88%

C=CC(=O)Nc1cc(Nc2nccc(-c3cn(C)c4ccccc34)n2)c(OC)cc1N(C)CCN(C)C [OSIMERTINIB]
IC50 [11]: 0.177 µM
EC50 [1]: > 5 µM

C=CC(=O)Nc1cc(Nc2ncc(F)c(Nc3ccccc3S(=O)(=O)N(C)C)n2)c(OC)cc1N(C)CCN(C)C
remaining at 0.5 h, 1 µM [2]: 9%
remaining at 0.5 h, 1 µM [3]: 33%
remaining at 0.5 h, 1 µM [4]: 7%
remaining at 0.5 h, 1 µM [5]: 10%
Activity at […], 10 µM [6]: > 100%
Activity at […], 10 µM [7]: 71%
Activity at […], 10 µM [8]: 88%
Activity at […], 10 µM [9]: 91%
Activity at […], 10 µM [10]: > 100%

C=CC(=O)Nc1cc(Nc2nccc(Nc3ccccc3S(=O)(=O)C(C)C)n2)c(OC)cc1N(C)CCN(C)C
EC50 [1]: > 5 µM
remaining at 0.5 h, 1 µM [2]: 5%
remaining at 0.5 h, 1 µM [3]: 48%
remaining at 0.5 h, 1 µM [4]: 22%
remaining at 0.5 h, 1 µM [5]: 8%
Activity at […], 10 µM [6]: 80%
Activity at […], 10 µM [7]: 40%
Activity at […], 10 µM [8]: 90%
Activity at […], 10 µM [9]: 87%
Activity at […], 10 µM [10]: 67%

— ChEMBL document CHEMBL4382192, “Discovery of a potent dual ALK and EGFR T790M inhibitor” (Eur J Med Chem, 2017)
